Results taken from ChEMBL document CHEMBL4325899, “Synthesis and photocytotoxic activity of [1,2,3]triazolo[4,5-h][1,6]naphthyridines and [1,3]oxazolo[5,4-h][1,6]naphthyridines” (Eur J Med Chem, 2019).

Key:
MCF7 [1] = test: Phototoxicity against human MCF7 cells preincubated for 5 mins followed by compound washout and subsequent UV irradiation at 1.5 J/cm2 for 5 mins measured after 72 hrs by MTT assay; format: functional, cell-based; conditions: MCF7, light or radiation study
Outline: (§1)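 Compounds were diluted in DMSO (0.5% final), applied in triplicate for 5 min, then washed out with PBS. After medium removal, cells were irradiated on ice for 5 min at 365 nm (1.5 J/cm²) and then kept 72 h at 37 °C. Viability was read by MTT at 540 nm and expressed relative to 0.5% DMSO controls given the same treatment. EC50 is the concentration killing 50%, as the mean ± SD of at least three experiments.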

HT-29 [2] = test: Phototoxicity against human HT-29 cells preincubated for 5 mins followed by compound washout and subsequent UV irradiation at 1.5 J/cm2 for 5 mins measured after 72 hrs by MTT assay; format: functional, cell-based; conditions: HT-29, light or radiation study; outline: as §1
[3] = Dark toxicity against human HT-29 cells preincubated for 5 mins followed by compound washout and measured after 72 hrs by MTT assay; format: cell-based
Outline: (§2)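 Cells were plated and allowed to attach overnight. Compounds were diluted in DMSO (0.5% final), with each concentration in triplicate, and applied for 5 min. Cells were then washed in PBS and given fresh medium. Without irradiation, cells were held 72 h at up to 50 μM. MTT (5 mg/mL stock) was added for 4 h, crystals were dissolved in SDS/HCl overnight, and absorbance was read at 540 nm. CC50 is the concentration killing 50% of cells, taken as the mean of at least three experiments.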

[4] = Dark toxicity against human MCF7 cells preincubated for 5 mins followed by compound washout and measured after 72 hrs by MTT assay; format: cell-based; outline: as §2
A-375 [5] = test: Phototoxicity against human A375 cells preincubated for 5 mins followed by compound washout and subsequent UV irradiation at 1.5 J/cm2 for 5 mins measured after 72 hrs by MTT assay; format: functional, cell-based; conditions: A-375, light or radiation study; outline: as §1
A-375 [6] = test: Phototoxicity index, ratio of CC50 for human A375 cells to EC50 for human A375 cells under UV irradiation at 1.5 J/cm2
[7] = Dark toxicity against human MCF10A cells preincubated for 5 mins followed by compound washout and measured after 72 hrs by MTT assay; format: cell-based, MCF-10A; outline: as §2
[8] = Solubility of the compound in DMSO; format: physicochemical
[9] = Dark toxicity against human A375 cells preincubated for 5 mins followed by compound washout and measured after 72 hrs by MTT assay; format: cell-based, A-375; outline: as §2
MCF-10A = test: Phototoxicity against human MCF10A cells preincubated for 5 mins followed by compound washout and subsequent UV irradiation at 1.5 J/cm2 for 5 mins measured after 72 hrs by MTT assay; format: cell-based; conditions: light or radiation study; outline: as §1
[10] = Selectivity index, ratio of EC50 for human MCF10A cells under UV irradiation at 1.5 J/cm2 to EC50 for human A375 cells under UV irradiation at 1.5 J/cm2; format: toxicity; conditions: MCF10A cells versus A375 cells, read-out: Ratio EC50
Outline: (§3)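 SI is the EC50 under irradiation in non-tumor MCF10A cells divided by the EC50 under irradiation in the tumor line. Both were MTT read-outs 72 h after 1.5 J/cm² at 365 nm.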

HT-29 [11] = test: Phototoxicity index, ratio of CC50 for human HT-29 cells to EC50 for human HT-29 cells under UV irradiation at 1.5 J/cm2
MCF7 [12] = test: Phototoxicity index, ratio of CC50 for human MCF7 cells to EC50 for human MCF7 cells under UV irradiation at 1.5 J/cm2
[13] = Selectivity index, ratio of EC50 for human MCF10A cells under UV irradiation at 1.5 J/cm2 to EC50 for human HT-29 cells under UV irradiation at 1.5 J/cm2; format: toxicity; conditions: MCF10A cells versus HT-29 cells, read-out: Ratio EC50; outline: as §3
[14] = Selectivity index, ratio of EC50 for human MCF10A cells under UV irradiation at 1.5 J/cm2 to EC50 for human MCF7 cells under UV irradiation at 1.5 J/cm2; format: toxicity; conditions: MCF10A cells versus MCF7 cells, read-out: Ratio EC50; outline: as §3
[15] = Phototoxicity index, ratio of CC50 for human MCF10A cells to EC50 for human MCF10A cells under UV irradiation at 1.5 J/cm2; format: cell-based, MCF-10A; conditions: read-out: Ratio CC50/EC50

solubility [8]	SMILES	EC50 (MCF7 [1]) [µM]	EC50 (HT-29 [2]) [µM]	CC50 at 72 h [3] [µM]	CC50 at 72 h [4] [µM]	EC50 (A-375 [5]) [µM]	Ratio CC50/EC50 (A-375 [6])	CC50 at 72 h [7] [µM]	CC50 at 72 h [9] [µM]	EC50 (MCF-10A) [µM]	selectivity ratio [10]	Ratio CC50/EC50 (HT-29 [11])	Ratio CC50/EC50 (MCF7 [12])	selectivity ratio [13]	selectivity ratio [14]	selectivity ratio [15]
Soluble	Cc1nc2oc(-c3ccccc3)nc2c2[nH]c(=O)ccc12	> 50	> 50	> 50	> 50	1.49	>34	> 50	> 50	> 50	34	–	–	–	–	–
Soluble	COc1ccccc1-c1ccc2c(C)nc3c(nnn3-c3cc(OC)c(OC)c(OC)c3)c2n1	> 50	> 50	> 50	> 50	> 50	–	> 50	> 50	> 50	–	–	–	–	–	–
Insoluble	COc1ccccc1-c1ccc2c(C)nc3c(nnn3-c3ccccc3)c2n1	–	–	–	–	–	–	–	–	–	–	–	–	–	–	–
Soluble	COc1cc(-n2nnc3c4nc(-c5ccccc5)ccc4c(C)nc32)cc(OC)c1OC	> 50	> 50	> 50	> 50	> 50	–	> 50	> 50	> 50	–	–	–	–	–	–
Insoluble	COc1ccc(-n2nnc3c4nc(-c5ccccc5)ccc4c(C)nc32)cc1	–	–	–	–	–	–	–	–	–	–	–	–	–	–	–
Soluble	COc1ccccc1-c1ccc2c(C)nc3oc(-c4ccccc4)nc3c2n1	1.32	0.197	> 50	> 50	0.633	>79	> 50	> 50	1.17	2	>254	>38	6	0.884	> 43
Soluble	COc1ccc(-n2nnc3c4[nH]c(=O)ccc4c(C)nc32)cc1	> 50	> 50	> 50	> 50	> 50	–	> 50	> 50	> 50	–	–	–	–	–	–
Insoluble	COc1ccc(-c2ccc3c(C)nc4oc(-c5cc(OC)c(OC)c(OC)c5)nc4c3n2)cc1	–	–	–	–	–	–	–	–	–	–	–	–	–	–	–
Insoluble	COc1cc(-c2nc3c(nc(C)c4ccc(=O)[nH]c43)o2)cc(OC)c1OC	–	–	–	–	–	–	–	–	–	–	–	–	–	–	–
Insoluble	COc1ccc(-c2nc3c(nc(C)c4ccc(=O)[nH]c43)o2)cc1	–	–	–	–	–	–	–	–	–	–	–	–	–	–	–
Insoluble	COc1ccc(-c2ccc3c(C)nc4c(nnn4-c4cc(OC)c(OC)c(OC)c4)c3n2)cc1	–	–	–	–	–	–	–	–	–	–	–	–	–	–	–
Soluble	Cc1nc2c(nnn2-c2ccccc2)c2[nH]c(=O)ccc12	> 50	> 50	> 50	> 50	> 50	–	> 50	> 50	> 50	–	–	–	–	–	–
Soluble	COc1ccc(-c2nc3c(nc(C)c4ccc(C)nc43)o2)cc1	> 50	4.28	> 50	> 50	> 50	–	> 50	> 50	> 50	–	>12	–	> 12	–	–
Soluble	Cc1nc2c(nnn2-c2ccccc2)c2nc(-c3ccccc3)ccc12	> 50	> 50	> 50	> 50	> 50	–	> 50	> 50	> 50	–	–	–	–	–	–

More lines, now with the values behind:

SMILES	solubility [8]	EC50 (MCF7 [1]) [µM]	EC50 (HT-29 [2]) [µM]	CC50 at 72 h [3] [µM]	CC50 at 72 h [4] [µM]	EC50 (A-375 [5]) [µM]	Ratio CC50/EC50 (A-375 [6])	CC50 at 72 h [7] [µM]	CC50 at 72 h [9] [µM]	EC50 (MCF-10A) [µM]	selectivity ratio [10]	Ratio CC50/EC50 (HT-29 [11])	Ratio CC50/EC50 (MCF7 [12])	selectivity ratio [13]	selectivity ratio [14]	selectivity ratio [15]
COc1ccc(-c2ccc3c(C)nc4oc(-c5ccccc5)nc4c3n2)cc1	Insoluble	–	–	–	–	–	–	–	–	–	–	–	–	–	–	–
COc1cc(-c2nc3c(nc(C)c4ccc(C)nc43)o2)cc(OC)c1OC	Soluble	> 50	> 50	> 50	> 50	> 50	–	> 50	> 50	> 50	–	–	–	–	–	–
COc1ccc(-c2ccc3c(C)nc4c(nnn4-c4ccccc4)c3n2)cc1	Soluble	34	0.099	> 50	> 50	10.1	>5	> 50	> 50	0.099	0.009	>508	>1.5	1.01	0.003	> 505
COc1cc(-c2nc3c(nc(C)c4ccc(-c5ccccc5)nc43)o2)cc(OC)c1OC	Soluble	5.94	0.62	> 50	> 50	1.44	>35	> 50	> 50	4.38	3	>81	>8	7	0.737	> 11
COc1cc(-n2nnc3c4nc(C)ccc4c(C)nc32)cc(OC)c1OC	Insoluble	–	–	–	–	–	–	–	–	–	–	–	–	–	–	–
COc1cc(-n2nnc3c4[nH]c(=O)ccc4c(C)nc32)cc(OC)c1OC	Insoluble	–	–	–	–	–	–	–	–	–	–	–	–	–	–	–
COc1ccc(-n2nnc3c4nc(-c5ccccc5OC)ccc4c(C)nc32)cc1	Soluble	> 50	> 50	> 50	> 50	1.09	>46	> 50	> 50	> 50	46	–	–	> 1	> 1	–
Cc1nc2oc(-c3ccccc3)nc2c2nc(-c3ccccc3)ccc12	Insoluble	–	–	–	–	–	–	–	–	–	–	–	–	–	–	–
Cc1ccc2c(C)nc3oc(-c4ccccc4)nc3c2n1	Soluble	> 50	6.59	> 50	> 50	> 50	–	> 50	> 50	> 50	–	>8	–	> 8	–	–
Cc1ccc2c(C)nc3c(nnn3-c3ccccc3)c2n1	Soluble	> 50	> 50	> 50	> 50	> 50	–	> 50	> 50	> 50	–	–	–	–	–	–
COc1ccc(-c2nc3c(nc(C)c4ccc(-c5ccccc5OC)nc43)o2)cc1	Insoluble	–	–	–	–	–	–	–	–	–	–	–	–	–	–	–
COc1ccc(-c2ccc3c(C)nc4c(nnn4-c4ccc(OC)cc4)c3n2)cc1	Soluble	> 50	1.74	> 50	> 50	0.875	>57	> 50	> 50	> 50	57	>29	–	> 29	> 1	–
COc1ccc(-c2ccc3c(C)nc4oc(-c5ccc(OC)cc5)nc4c3n2)cc1	Insoluble	–	–	–	–	–	–	–	–	–	–	–	–	–	–	–
